Assay results: ChEMBL document CHEMBL1138232, “Optimization of naphthalimide-imidazoacridone with potent antitumor activity leading to clinical candidate (HKH40A, RTA 502)” (J Med Chem, 2007)

Assays:
BT-549 = assay: Antitumor activity against human BT549 cells after 48 hrs; assay type: functional; details: BT-549, 48 h, read-out: Log TGI (converted)
Summary of the method: (§1)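 Tested in the NCI 60 human tumour cell line screen, with continuous drug exposure for 48 h. Values include LC50 derived from the screen.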

HCT-116 [1] = assay: Cell cycle arrest in HCT116 cells assessed as accumulation at S phase at 50 nM after 72 hrs; assay type: functional, Homo sapiens
Summary of the method: (§2)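 HCT116 cells exposed to 50 nM drug for 72 h, then cell-cycle distribution analysed. Sub-G1, G1, S and G2/M fractions reported as percent of cells, with untreated control cells for comparison.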

OVCAR-4 = assay: Antitumor activity against human OVCAR4 cells after 48 hrs; assay type: functional; details: OVCAR-4, 48 h; summary of the method: as §1
DU-145 = assay: Antitumor activity against human DU145 cells after 48 hrs; assay type: functional; details: DU-145, 48 h; summary of the method: as §1
[2] = Antitumor activity against human HL60 (TB) cells after 48 hrs; assay type: functional, HL-60(TB); details: HL-60, 48 h; summary of the method: as §1
HCT-116 [3] = assay: Inhibition of tumor growth in HCT116 cells xenografted in nu/nu mouse; assay type: functional, Homo sapiens
Summary of the method: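 HCT116 xenografts in mice; compound given i.v. on a Q3Dx4 schedule, starting when tumours reached 62 mm3. Tumour growth inhibition measured.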

HCT-116 [4] = assay: Cell cycle arrest in HCT116 cells assessed as accumulation at Sub G1 phase at 50 nM after 72 hrs; assay type: functional, Homo sapiens; summary of the method: as §2
HCT-116 [5] = assay: Antitumor activity against human HCT116 cells after 48 hrs; assay type: functional; details: HCT-116, 48 h; summary of the method: as §1
SNB-19 = assay: Antitumor activity against human SNB19 cells after 48 hrs; assay type: functional; details: SNB-19, 48 h; summary of the method: as §1
SK-MEL-5 = assay: Antitumor activity against human SK-MEL-5 cells after 48 hrs; assay type: functional; details: SK-MEL-5, 48 h; summary of the method: as §1
ACHN = assay: Antitumor activity against human ACHN cells after 48 hrs; assay type: functional; summary of the method: as §1
SNB-75 = assay: Antitumor activity against human SNB75 cells after 48 hrs; assay type: functional; details: SNB-75, 48 h
Summary of the method: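 NCI 60 human tumour cell line screen; 48 h continuous drug exposure. Compounds tested as tri(methanesulfonate) salts, soluble in water and dilute buffers. Dilute solutions are light-sensitive and adsorb to glass or quartz.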

MIA PaCa-2 = assay: Inhibition of tumor growth in PaCa2 cells xenografted nu/nu mouse at 15 mg/kg; assay type: functional, Homo sapiens
Summary of the method: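 PaCa-2 tumour fragments implanted on the flank of nu/nu mice, 10 per group. Intraperitoneal treatment, Q3Dx4, started 12 days post-inoculation at 80 mm3 tumour volume. Tumour growth inhibition measured.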

[6] = Plasma clearance in CD2F1 mouse at 20 mg/kg, iv; assay type: ADME, organism-based; design: dose 20 mg/kg, route intravenous
Summary of the method: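 Pilot pharmacokinetics in CD2F1 mice after i.v. injection. Total plasma clearance derived from plasma concentration data.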

SN12C = assay: Antitumor activity against human SN12C cells after 48 hrs; assay type: functional; summary of the method: as §1
HT-29 = assay: Antitumor activity against HT29 cells expressing mutated p53; assay type: functional, cell-based; details: Homo sapiens
Summary of the method: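 Compounds tested as tri(methanesulfonate) salts, soluble in water and dilute buffers. Human tumour cells carrying wild-type or mutated p53 were exposed for 5 days, and viability was read by MTT assay. GI50, TGI and LC50 were calculated from the MTT data. Values are means ± SD of at least three independent experiments, with coefficients of variation of 10–20%.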

[7] = Antitumor activity against human […] cells after 48 hrs; assay type: functional; summary of the method: as §1
SK-OV-3 = assay: Antitumor activity against human SK-OV-3 cells after 48 hrs; assay type: functional; details: SK-OV-3, 48 h; summary of the method: as §1
[8] = read-out: Log LC50 (the source's name) (converted)

## COc1ccc2c(c1)c(=O)c1c(NCCCN3CCN(CCCN4C(=O)c5cccc6cc([N+](=O)[O-])cc(c56)C4=O)CC3)ccc3ncn2c31.CS(=O)(=O)O
BT-549
  TGI: 53.7 nM
HCT-116 [1]
  Activity: 2.3%
OVCAR-4
  GI50: 4.9 nM
OVCAR-4; [8]
  CC50: > 1000 nM
OVCAR-4; read-out: Log TGI (converted)
  TGI: 87.1 nM
DU-145
  GI50: 3.71 nM
DU-145; [8]
  CC50: > 1000 nM
DU-145; read-out: Log TGI (converted)
  TGI: > 1000 nM
[2]
  GI50: 0.159 nM
[2]; [8]
  CC50: > 1000 nM
HCT-116 [3]
  TGI: 59%
HCT-116 [4]
  Activity: 48%
HCT-116 [5]
  GI50: 0.407 nM
HCT-116 [5]; [8]
  CC50: 214 nM
HCT-116 [5]; read-out: Log TGI (converted)
  TGI: 15.1 nM
SNB-19
  GI50: 8.51 nM
SNB-19; [8]
  CC50: > 1000 nM
SNB-19; read-out: Log TGI (converted)
  TGI: > 1000 nM
SK-MEL-5
  GI50: 4.9 nM
SK-MEL-5; [8]
  CC50: 871 nM
SK-MEL-5; read-out: Log TGI (converted)
  TGI: 43.6 nM
ACHN
  GI50: 0.407 nM
ACHN; [8]
  CC50: > 1000 nM
ACHN; read-out: Log TGI (converted)
  TGI: 63.1 nM
SNB-75
  GI50: 6.76 nM
SNB-75; [8]
  CC50: > 1000 nM
SNB-75; read-out: Log TGI (converted)
  TGI: 214 nM
MIA PaCa-2
  inhibition in vivo at 15 mg/kg: 53.5%
[6]
  clearance: 238 mL/min/kg
SN12C
  GI50: 2.51 nM
SN12C; [8]
  CC50: > 1000 nM
SN12C; read-out: Log TGI (converted)
  TGI: > 1000 nM
HT-29
  IC50: 80 nM
[7]
  GI50: 4.79 nM
[7]; [8]
  CC50: > 1000 nM
[7]; read-out: Log TGI (converted)
  TGI: > 1000 nM
SK-OV-3
  GI50: 151 nM
SK-OV-3; [8]
  CC50: > 1000 nM
SK-OV-3; read-out: Log TGI (converted)
  TGI: > 1000 nM
